The array DNA melting data of Ke et al. (doi:10.1101/2024.01.08.574731)

Columns and labels:
[1] = folding enthalpy; higher = less favourable; fluorescence melt of hairpins on a sequencing array, two-state fit; conditions: sodium 0.088 M
Procedure, shortened: (§1)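 Cy3 fluorescence of library hairpins on a sequenced MiSeq flow cell, with annealed Cy3 and quencher oligos, was imaged in 50 mM Na-HEPES pH 8.0, 25 mM NaCl in 2.5 °C steps up to 60 °C. Signals were normalised to pre-quench Cy3 and to control variants. Melting temperature and folding enthalpy came from bootstrapped two-state fits, inverse-variance combined over four replicates. Fitted temperatures were raised by 9.35 °C to match UV melts.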

[2] = melting temperature; fluorescence melt of hairpins on a sequencing array, two-state fit, raised by 9.35 °C to match UV melts; conditions: sodium 0.088 M
Procedure, shortened: as §1

Row | Sequence | folding enthalpy [1] | Tm [2]
1 | GATCTGCGGTCAGATC ((((((....)))))) | -32.9 kcal/mol | 49.7 °C
2 | GATCTGCGTCAGATC ((((((...)))))) | -29.4 kcal/mol | 49.6 °C
3 | GATCTGCTCGCAGATC ((((((....)))))) | -47.5 kcal/mol | 62.6 °C
4 | GATCTGCTGCAGATC ((((((...)))))) | -41.4 kcal/mol | 50.4 °C
5 | GATCTGCTTACAGATC ((((((....)))))) | -42.8 kcal/mol | 51.8 °C
6 | GATCTGCTTCAGATC ((((((...)))))) | -36.6 kcal/mol | 48.7 °C
7 | GATCTGCTTCCAGATC ((((((....)))))) | -33.4 kcal/mol | 48.5 °C
8 | GATCTGGAGCAGATC ((((((...)))))) | -28.1 kcal/mol | 45.4 °C
9 | GATCTGGATGCAGATC ((((((....)))))) | -35.5 kcal/mol | 50.8 °C
10 | GATCTGGCAGCAGATC ((((((....)))))) | -41.8 kcal/mol | 51.3 °C
11 | GATCTGGCTCAGATC ((((((...)))))) | -35.5 kcal/mol | 49.1 °C
12 | GATCTGGGAAACTAGATC (((((.(....).))))) | -32.2 kcal/mol | 42.4 °C
13 | GATCTGGGAACAGATC ((((((....)))))) | -39.8 kcal/mol | 54.5 °C
14 | GATCTGGGCCAGATC ((((((...)))))) | -51.8 kcal/mol | 53.2 °C
15 | GATCTGGGTACAGATC ((((((....)))))) | -38.7 kcal/mol | 57.7 °C
16 | GATCTGGTAGCAGATC ((((((....)))))) | -36.6 kcal/mol | 52.2 °C
17 | GATCTGGTCACAGATC ((((((....)))))) | -40.3 kcal/mol | 62.1 °C
18 | GATCTGGTGCCAGATC ((((((....)))))) | -46.6 kcal/mol | 52.2 °C
19 | GATCTGTAAGCAGATC ((((((....)))))) | -49.9 kcal/mol | 51.4 °C
20 | GATCTGTACACAGATC ((((((....)))))) | -37.4 kcal/mol | 54.6 °C

Row | Sequence | folding enthalpy [1] | Tm [2]
21 | GATCTGTAGTCAGATC ((((((....)))))) | -35.5 kcal/mol | 49.1 °C
22 | GATCTGTCTACAGATC ((((((....)))))) | -47.5 kcal/mol | 54.9 °C
23 | GATCTGTGAACAGATC ((((((....)))))) | -43 kcal/mol | 52.9 °C
24 | GATCTGTGACAGATC ((((((...)))))) | -31.5 kcal/mol | 48.8 °C
25 | GATCTGTGTCAGATC ((((((...)))))) | -34.1 kcal/mol | 50.6 °C
26 | GATCTGTTGCAGATC ((((((...)))))) | -36.5 kcal/mol | 48.7 °C
27 | GATCTGTTGTCAGATC ((((((....)))))) | -37.1 kcal/mol | 50.9 °C
28 | GATCTGTTTTCAGATC ((((((....)))))) | -49.9 kcal/mol | 51.4 °C
29 | GATCTTAAATAAGATC ((((((....)))))) | -31.9 kcal/mol | 38.5 °C
30 | GATCTTAACAAGATC ((((((...)))))) | -31.9 kcal/mol | 45.6 °C
31 | GATCTTAAGAAAGATC ((((((....)))))) | -22.1 kcal/mol | 36 °C
32 | GATCTTAAGAAGATC ((((((...)))))) | -25.5 kcal/mol | 40.5 °C
33 | GATCTTACAAAAGATC ((((((....)))))) | -26.4 kcal/mol | 39.6 °C
34 | GATCTTACAAAGATC ((((((...)))))) | -32.2 kcal/mol | 44.4 °C
35 | GATCTTACGTAAGATC ((((((....)))))) | -63 kcal/mol | 48.3 °C
36 | GATCTTACTAAAGATC ((((((....)))))) | -33 kcal/mol | 43 °C
37 | GATCTTAGAAAGATC ((((((...)))))) | -31.3 kcal/mol | 41.5 °C
38 | GATCTTAGAGAAGATC ((((((....)))))) | -21.1 kcal/mol | 37.7 °C
39 | GATCTTAGCAAGATC ((((((...)))))) | -31.9 kcal/mol | 46.2 °C
40 | GATCTTAGCGAAGATC ((((((....)))))) | -31.2 kcal/mol | 43.4 °C
